Measurements from ChEMBL document CHEMBL1909618, “Non-steroidal dissociated glucocorticoid agonists: indoles as A-ring mimetics and function-regulating pharmacophores” (Bioorg Med Chem Lett, 2011).
Calls of active or inactive are those of the source. No cut-off for these calls is given here.

Experiments:
Mus musculus [1] = assay: Antiinflammatory activity in po dosed mouse plasma assessed as inhibition of LPS-induced TNFalpha production administered 1 hr before LPS challenge measured after 1 hr; format: functional
In short: (§1)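 Mice received compound orally in Cremophor RH 1 h before LPS challenge. Plasma TNF-α was measured 1 h after challenge. n = 8 per group; doses were 3 and 10 mg/kg.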

Mus musculus [2] = assay: Antiinflammatory activity in mouse plasma assessed as inhibition of LPS-induced TNFalpha production at 10 mg/kg, po administered 1 hr before LPS challenge measured after 1 hr; format: functional; in short: as §1
[3] = biological target: T1, Glucocorticoid receptor (Homo sapiens) (UniProt P04150); assay: Transactivation activity of glucocorticoid receptor in HFF assessed as induction of aromatase activity by measuring beta-estradiol activity after 18 to 24 hrs by ELISA relative to Dexamethasone
T1 sequence (whole entry): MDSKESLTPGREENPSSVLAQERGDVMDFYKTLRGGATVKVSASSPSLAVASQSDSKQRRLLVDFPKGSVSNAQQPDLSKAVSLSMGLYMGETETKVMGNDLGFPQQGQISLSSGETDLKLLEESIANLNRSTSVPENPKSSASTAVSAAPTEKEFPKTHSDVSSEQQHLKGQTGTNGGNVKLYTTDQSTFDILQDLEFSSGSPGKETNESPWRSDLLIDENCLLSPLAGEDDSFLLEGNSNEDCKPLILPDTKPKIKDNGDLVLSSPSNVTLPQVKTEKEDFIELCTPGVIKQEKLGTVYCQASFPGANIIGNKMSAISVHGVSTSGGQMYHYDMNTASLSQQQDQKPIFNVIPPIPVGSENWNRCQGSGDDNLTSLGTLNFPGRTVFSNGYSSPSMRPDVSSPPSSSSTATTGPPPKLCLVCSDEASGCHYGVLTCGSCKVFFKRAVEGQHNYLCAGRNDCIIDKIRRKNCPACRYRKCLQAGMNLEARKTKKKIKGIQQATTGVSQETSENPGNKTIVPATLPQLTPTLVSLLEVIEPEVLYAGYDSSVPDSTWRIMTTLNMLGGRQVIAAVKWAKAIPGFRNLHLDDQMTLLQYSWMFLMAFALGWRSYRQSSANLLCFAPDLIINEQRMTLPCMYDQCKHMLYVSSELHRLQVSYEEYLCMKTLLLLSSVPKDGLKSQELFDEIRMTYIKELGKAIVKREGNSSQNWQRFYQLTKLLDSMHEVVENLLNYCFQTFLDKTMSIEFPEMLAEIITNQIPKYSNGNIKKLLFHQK

Glucocorticoid receptor [4] = biological target: T2, Glucocorticoid receptor (Homo sapiens, UniProt P04150); assay: Agonist activity at glucocorticoid receptor in HFF assessed as inhibition of IL1-induced IL-6 production after 18 to 24 hrs; format: functional
T2 sequence (P04150 whole entry): T1 sequence (whole entry)

Progesterone receptor = biological target: T3, Progesterone receptor (Homo sapiens, UniProt P06401); assay: Displacement of tetramethylrhodamine-labeled RU-486 from human recombinant progesterone receptor expressed in baculovirus infected insect cells by fluorescence polarization assay
T3 sequence (P06401 whole entry): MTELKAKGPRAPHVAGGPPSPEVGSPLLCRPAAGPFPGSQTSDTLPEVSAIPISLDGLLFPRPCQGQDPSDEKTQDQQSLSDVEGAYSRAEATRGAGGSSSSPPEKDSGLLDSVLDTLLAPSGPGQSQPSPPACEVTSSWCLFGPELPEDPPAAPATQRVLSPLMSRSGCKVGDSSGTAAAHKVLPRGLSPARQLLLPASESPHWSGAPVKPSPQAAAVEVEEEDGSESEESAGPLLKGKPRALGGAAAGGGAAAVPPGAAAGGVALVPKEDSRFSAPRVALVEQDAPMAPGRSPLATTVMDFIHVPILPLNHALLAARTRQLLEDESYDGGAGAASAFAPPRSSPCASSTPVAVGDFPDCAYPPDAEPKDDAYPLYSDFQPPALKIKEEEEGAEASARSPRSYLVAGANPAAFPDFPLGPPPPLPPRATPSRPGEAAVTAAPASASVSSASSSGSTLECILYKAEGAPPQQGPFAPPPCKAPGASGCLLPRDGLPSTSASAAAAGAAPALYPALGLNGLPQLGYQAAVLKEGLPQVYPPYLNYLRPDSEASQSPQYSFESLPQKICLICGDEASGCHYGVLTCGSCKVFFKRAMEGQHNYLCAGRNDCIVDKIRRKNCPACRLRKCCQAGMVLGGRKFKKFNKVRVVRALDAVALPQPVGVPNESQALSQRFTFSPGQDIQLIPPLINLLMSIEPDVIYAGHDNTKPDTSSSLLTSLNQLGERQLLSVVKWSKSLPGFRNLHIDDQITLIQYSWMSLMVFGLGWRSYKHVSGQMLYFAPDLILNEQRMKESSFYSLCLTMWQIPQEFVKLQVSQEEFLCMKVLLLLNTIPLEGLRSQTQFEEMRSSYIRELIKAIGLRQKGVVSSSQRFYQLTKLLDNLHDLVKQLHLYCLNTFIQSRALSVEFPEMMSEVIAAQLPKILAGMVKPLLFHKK
In short: (§2)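 Fluorescence polarization competition assays with recombinant human receptors in lysates of baculovirus-infected insect cells. Reactions contained 1% DMSO and ran 1 h at room temperature.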

[5] = biological target: T4, Mineralocorticoid receptor (Homo sapiens, UniProt P08235); assay: Displacement of tetramethylrhodamine-labeled Dexamethasone from human recombinant mineralocorticoid receptor expressed in baculovirus infected insect cells by fluorescence polarization assay; in short: as §2
T4 sequence (P08235 whole entry): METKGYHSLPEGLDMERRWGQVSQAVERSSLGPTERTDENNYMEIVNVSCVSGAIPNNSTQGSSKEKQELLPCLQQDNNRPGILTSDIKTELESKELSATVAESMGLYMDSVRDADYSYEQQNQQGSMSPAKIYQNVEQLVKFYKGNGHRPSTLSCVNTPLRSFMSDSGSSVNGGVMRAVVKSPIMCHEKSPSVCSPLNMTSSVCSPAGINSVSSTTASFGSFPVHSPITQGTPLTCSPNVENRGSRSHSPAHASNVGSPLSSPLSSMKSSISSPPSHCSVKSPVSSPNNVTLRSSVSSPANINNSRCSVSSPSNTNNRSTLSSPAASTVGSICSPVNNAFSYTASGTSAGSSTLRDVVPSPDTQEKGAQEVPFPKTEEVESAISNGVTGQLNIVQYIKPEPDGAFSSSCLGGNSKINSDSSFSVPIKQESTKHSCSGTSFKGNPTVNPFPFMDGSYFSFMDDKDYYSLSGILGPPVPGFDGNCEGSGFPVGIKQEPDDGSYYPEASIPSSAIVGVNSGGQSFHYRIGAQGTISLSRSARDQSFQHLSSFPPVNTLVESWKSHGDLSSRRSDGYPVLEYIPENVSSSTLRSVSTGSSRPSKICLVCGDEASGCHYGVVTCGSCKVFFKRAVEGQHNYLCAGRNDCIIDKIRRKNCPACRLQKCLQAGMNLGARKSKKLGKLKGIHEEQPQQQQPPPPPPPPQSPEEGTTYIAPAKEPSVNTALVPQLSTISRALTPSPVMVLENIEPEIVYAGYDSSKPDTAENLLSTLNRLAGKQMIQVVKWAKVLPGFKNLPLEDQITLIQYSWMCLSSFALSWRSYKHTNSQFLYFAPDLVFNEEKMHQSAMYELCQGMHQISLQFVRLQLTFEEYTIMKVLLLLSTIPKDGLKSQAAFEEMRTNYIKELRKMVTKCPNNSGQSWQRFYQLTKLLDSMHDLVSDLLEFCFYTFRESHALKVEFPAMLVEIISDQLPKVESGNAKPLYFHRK

Glucocorticoid receptor [6] = biological target: T2, Glucocorticoid receptor; assay: Transactivation activity of glucocorticoid receptor in HFF assessed as induction of aromatase activity by measuring beta-estradiol activity after 18 to 24 hrs by ELISA
Homo sapiens [7] = species: Homo sapiens; assay: Selectivity ratio of IC50 for human recombinant glucocorticoid receptor to IC50 for human recombinant progesterone receptor
Glucocorticoid receptor [8] = biological target: T2, Glucocorticoid receptor; assay: Displacement of tetramethylrhodamine-labeled Dexamethasone from human recombinant glucocorticoid receptor expressed in baculovirus infected insect cells by fluorescence polarization assay
[9] = biological target: T1, Glucocorticoid receptor (Homo sapiens); assay: Agonist activity at glucocorticoid receptor in HFF assessed as inhibition of IL1-induced IL-6 production after 18 to 24 hrs relative to Dexamethasone; format: functional
In short: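 Human foreskin fibroblasts stimulated with IL-1 (1 ng/mL) in the presence of test compound, incubated at 37 °C for 18–24 h. IL-6 in the culture medium was quantified by electrochemiluminescence, DELFIA or ELISA. IC50 and % maximal efficacy were reported.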

Homo sapiens [10] = species: Homo sapiens; assay: Selectivity ratio of IC50 for human recombinant glucocorticoid receptor to IC50 for human recombinant mineralocorticoid receptor
[11] = biological target: T1, Glucocorticoid receptor (Homo sapiens); assay: Agonist activity at glucocorticoid receptor in human HeLa cells transfected with luciferase gene linked to MMTV promoter assessed as luciferase transactivation activity relative to Dexamethasone; format: functional, cell-based
In short: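 HeLa cells stably carrying an MMTV-luciferase construct were exposed to compound for 6 h at 37 °C, 5% CO2. Cells were then lysed and luminescence read with a Steady-Glo reagent. EC50 and % maximal efficacy were reported.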

Glucocorticoid receptor [12] = biological target: T2, Glucocorticoid receptor; assay: Agonist activity at glucocorticoid receptor in human HeLa cells transfected with luciferase gene linked to MMTV promoter assessed as luciferase transactivation activity; format: functional, cell-based
Mus musculus [13] = assay: Antiinflammatory activity in mouse plasma assessed as inhibition of LPS-induced TNFalpha production at 3 mg/kg, po administered 1 hr before LPS challenge measured after 1 hr; format: functional; in short: as §1

Row | Efficacy [3] | IC50 (Glucocorticoid receptor [4]) | IC50 (Progesterone receptor) | IC50 [5] | EC50 (Glucocorticoid receptor [6]; read-out: EC50) | Ratio IC50 (Homo sapiens [7]) | IC50 (Glucocorticoid receptor [8]) | Efficacy [9] | EC50 (Glucocorticoid receptor [6]) | Ratio IC50 (Homo sapiens [10]) | Efficacy [11] | EC50 (Glucocorticoid receptor [12]) | Compound | ED50 (Mus musculus [1]) | inhibition in vivo at 10 mg/kg (Mus musculus [2]) | inhibition in vivo at 3 mg/kg (Mus musculus [13]) | inhibition (Mus musculus [13])
1 |  |  |  |  |  |  |  |  |  |  |  |  | CC(C)(C[C@@](O)(Cc1cc2ccccc2[nH]1)C(F)(F)F)c1cc(Br)cc2c1OCC2 | < 10 mg/kg | 61% |  | 
2 | 91% | 8 nM | 440 nM | 225 nM | 21 nM | 90 | 5 nM | 91% |  |  |  |  | COc1ccc(F)cc1C(C)(C)CC(O)(Cc1cc2c(C#N)cccc2[nH]1)C(F)(F)F (racemic) |  |  |  | 
3 | 49% | 88 nM | 1000 nM | 790 nM |  | 30 | 28 nM | 90% | Not Active |  |  |  | CCc1cccc2[nH]c(CC(O)(CC(C)(C)c3cc(F)ccc3OC)C(F)(F)F)cc12 (racemic) |  |  |  | 
4 | 98% | 14 nM | 395 nM | 435 nM | 113 nM | 30 | 14 nM | 91% |  | 30 |  |  | COc1ccc(F)cc1C(C)(C)CC(O)(Cc1cc2ccc(C#N)cc2[nH]1)C(F)(F)F (racemic) |  |  |  | 
5 | 81% | 11 nM | 815 nM | 415 nM | 28 nM | 100 | 8 nM | 89% |  | 50 |  |  | COc1ccc(F)cc1C(C)(C)CC(O)(Cc1cc2cc(C#N)ccc2[nH]1)C(F)(F)F (racemic) |  |  |  | 
6 | 98% | 39 nM | > 2000 nM | 430 nM | 125 nM |  | 5 nM | 89% |  |  | 10% | > 2000 nM | CC(C)(CC(O)(Cc1cc2ccc(C#N)cc2[nH]1)C(F)(F)F)c1cc(S(C)(=O)=O)cc2c1OCC2 (racemic) | < 10 mg/kg | 66% | 66% | 
7 | 55% | 104 nM | 710 nM | 405 nM | 356 nM | 50 | 15 nM | 65% |  |  |  |  | CC(C)(CC(O)(Cc1cc2ccccc2[nH]1)C(F)(F)F)c1cc(C#N)cc2c1OCC2 (racemic) |  |  |  | 
8 | 71% | 3 nM | 155 nM | 45 nM | 6 nM |  | 1 nM | 90% |  |  | 10% | 36 nM | COc1ccc(F)cc1C(C)(C)C[C@@](O)(Cc1cc2cc(C#N)ccc2[nH]1)C(F)(F)F |  |  |  | 
9 | 63% | 49 nM | > 2000 nM | 1450 nM | 80 nM |  | 5 nM | 85% |  |  | 4% | > 2000 nM | CC(C)(CC(O)(Cc1cc2cc(C#N)ccc2[nH]1)C(F)(F)F)c1cc(S(C)(=O)=O)cc2c1OCC2 (racemic) | < 10 mg/kg | 77% |  | inactive
10 |  | 100 nM | > 2000 nM | 610 nM |  | > 300 | 6 nM | 84% |  | 100 | 20% | > 2000 nM | CC(C)(CC(O)(Cc1cc2ccccc2[nH]1)C(F)(F)F)c1cc(S(C)(=O)=O)cc2c1OCC2 (racemic) |  |  |  | 
